# Screening data as filed in PubChem.
# STAT1 blocker: STAT1 signaling inhibitors, primary screen, cell-based, HTS, luciferase reporter; NIH 3T3 STAT1-luciferase reporter, IFN-gamma, luminescence; hit rate 0.35% among 200,000; AID 920, 2007; inhibition, % at 5.5 µM;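 active means inhibition above a set limit, the mean inhibition across all tested compounds plus 3 SD, cut at about 34% in these data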;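 further: 0% = IFN-gamma with DMSO and 100% = IFN-gamma with 300 µM nifuroxazide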
# STAT1 act: STAT1 signaling activators, primary screen, cell-based, HTS, luciferase reporter; NIH 3T3 STAT1-luciferase reporter, IFN-gamma, luminescence; 100% = IFN-gamma alone, no compound; activation (% of control), % at 5.5 µM; hit rate 2.6% among 200,000; AID 932, 2007;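 active means activation above the screen-wide mean activation plus 3 SD, cut at about 130% in these data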;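 further: raw ratio to IFN-gamma control signal so 100% means no change and 0% no light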
# STAT3 blocker: IL-6 driven STAT3 reporter inhibitors, primary screen, U3A cells, luciferase, luminescence, MLSCN library; AID 862, 2007; inhibition, % at 5.5 µM; IL-6 STAT3-luciferase reporter; host cell line lacks STAT1; hit rate 0.89% among 190,000;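 active means inhibition above the mean inhibition across all screened compounds plus 3 SD, cut at about 44% in these data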;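 further: 0% = DMSO only wells and 100% = 100 µM nifuroxazide control wells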
# NF-kB expr up: activators of NF-kB expression in neurons, primary screen, cell-based, HTS. human neuronal cells, NF-kB reporter expression; active compounds read high. fold change at 12.5 µM. hit rate 1.6% among 190,000. AID 1239, 2008; in the data active means fold change above about 3.3
# APP 5'UTR act: activators of APP 5'UTR luciferase reporter, primary screen, SH-SY5Y cells | activation, % at 2 µM | hit rate 1% among 190,000 | SH-SY5Y APP 5'UTR luciferase reporter, luminescence; zero percent = DMSO vehicle wells | AID 1276, 2008;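 active means activation above a set limit, based on mean plus 3 SD of controls, cut at about 140% in these data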
# STAT3 act: IL-6 driven STAT3 reporter potentiators, primary screen, U3A cells, luciferase, luminescence, MLSCN library | IL-6 STAT3-luciferase reporter; 100% = signal with IL-6 EC80 alone | activation (% of control), % at 5.6 µM | hit rate 0.91% among 190,000 | AID 871, 2007;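 active means activation above the screen-wide mean of compound activation plus 3 SD, cut at about 130% in these data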;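 further: 0% = background luminescence of wells with medium and substrate only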
#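 Material: human STAT1-deficient U3A cells with stable STAT3-luciferase reporter / Probe or stimulus: IL-6 stimulus at 33 ng/mL final / Schedule: 1 h compound pre-exposure, 6 h IL-6 stimulation, 37 °C / Technique: luminescence / Read-out basis: percent of IL-6-only median luminescence / Control set: IL-6-only high control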
# Starred values were filed as active, the others as inactive; nt = not tested or not shown. Shown are actives, neighbours in structure and some others; about 4.9% of the full set was active somewhere.
SMILES,STAT1 blocker,STAT1 act,STAT3 blocker,NF-kB expr up,APP 5'UTR act,STAT3 act
CC(C)(C)C(=O)NC(=S)NNC(=O)c1ccc(Cl)cc1Cl,3,95,14,0.82,10,94
COc1ccc(NC(=O)/C=C/c2ccc3c(c2)OCO3)cc1,-35,131*,15,3.2,73,88
COc1ccc(NC(=O)c2c(Cl)nc3ccccn23)cc1,-38,134*,16,1,45,92
Cc1ccc(-c2nnc(SCC(C)C)n2C)cc1,-41,138*,2,1.4,47,102
Cc1noc(NS(=O)(=O)c2ccc(N/C=C/C(=O)c3ccc4c(c3)OCO4)cc2)c1C,-17,116,-6,1.3,-5,113
O=S(=O)(c1ccc(Cl)s1)N1CCCc2cccc(O)c21,-24,122,-11,2.7,79,110
Cc1ccc(C(=O)N2c3ccccc3CC2C)o1 (configuration not stated),-58,148*,14,1.1,134,92
COCc1cc(C)nc2sc(C(=O)Nc3nccs3)c(N)c12,-35,132*,-1,1.5,43,105
Cc1ccc2sc(-c3ccc(NC(=O)c4cc(-n5cnnc5)ccc4Cl)cc3)nc2c1,-45,149*,20,1.1,156*,89
Nc1ccc(O)cc1C(=O)OCC(=O)c1ccc(C2CCCCC2)cc1,-8,107,39,6.8*,-49,69
CCOC(=O)N1CCN(C(=O)c2ccc3c(c2)sc2nc(-c4ccc(OC)cc4)cn23)CC1,-13,112,12,0.66,19,94
COC(=O)c1c(NC(=O)CN2CCN(c3ccccc3OC)CC2)c2c(C)cccc2n1C,4,97,10,0.95,0,93
Cc1ccc(Nc2nc(N)nc(-c3oc4ccccc4c3C)n2)cc1,-61,156*,-54,nt,-92,154*
COc1ccc(O)c(C(=O)CC(=O)c2ccccc2C)c1,-50,145*,19,2.3,77,88
CCc1ccc(-c2cc(C(=O)Nn3cnnc3)c3ccccc3n2)cc1,64*,41,82*,4.3*,60,32
Cc1ccc(C(=O)Oc2oc(-c3ccco3)nc2C=Nc2ccccc2)cc1,-43,139*,5,3,49,99
O=C(COc1ccccc1Cl)NCCc1ccc2c(c1)OCCO2,7,93,-2,1.7,-9,102
O=C(/C=C/Nc1ccc(Oc2ccccc2)cc1)c1ccco1,-46,140*,34,5.4*,164*,74
OC(CN1CCN(c2cccc(C(F)(F)F)c2)CC1)c1c[nH]c2ccccc12 (configuration not stated),7,94,-38,0.93,-1,135*
Cc1cc(/C=N\NC(=O)CC(=O)NC2CCCCC2)c(C)n1-c1ccc(Cl)c(Cl)c1,-5,105,4,0.96,9,105
COc1ccccc1NC(=O)c1ccc(CSc2ncccn2)cc1,-3,101,30,1.5,22,80
COC(=O)c1ccc2nc(NC(=O)CN3C(=O)CCC3=O)sc2c1,-1,101,-11,1.3,-4,114
O=C(/C=C/c1ccc2c(c1)OCO2)Nc1cccnc1,-33,128,25,0.99,162*,82
CC(C)C(=O)Nc1ccc(-c2csc(-c3ccccc3)n2)cc1,-46,142*,11,1.8,133,100
CCCOC1CCCN(C(=O)CCc2nnc(Cc3cccc(C)c3)o2)C1 (configuration not stated),-50,143*,-10,2.1,13,113
SMILES,STAT1 blocker,STAT1 act,STAT3 blocker,NF-kB expr up,APP 5'UTR act,STAT3 act
C=CCNC(=O)c1ccc(Cn2cc(C(F)(F)F)ccc2=O)cc1,-1,100,-4,1.1,-15,105
O=C1CN(Cc2cc(=O)oc3cc4c(cc23)CCC4)CCN1,2,97,9,1.2,9,95
O=S(=O)(NC1c2cccc3cccc(c23)C1N1CCN(CCO)CC1)c1ccccc1 (configuration not stated),-1,101,-30,1.3,0,134*
COc1ccc(OCC(=O)Nc2nc3ccc(NC(C)=O)cc3s2)cc1,-10,110,1,1.1,-4,101
CCCCC(=O)Nc1ccccc1C(=O)OCC(=O)c1ccc2c(c1)OCCO2,-36,132*,3,0.84,70,94
CCCCCN1C=CC(=C2C(=O)c3ccccc3C2=O)C=C1,97*,12,107*,nt,-54,9
CC(/C=N/Nc1nc(C)cc(=O)[nH]1)=C\c1ccccc1,-9,109,22,1.2,12,88
O=C(/C=C/c1ccco1)OCC1CCCN2CCCCC12 (configuration not stated),-2,100,4,1.2,-1,99
COc1ccc(-c2cn3ccccc3n2)cc1OC,-32,130*,-82,2.3,104,173*
CC(=O)Nc1cccc(/C(C)=N/NC(=O)c2cccs2)c1,-43,140*,-12,1.2,7,108
COc1ccc(Oc2cc(C)c3ccccc3n2)cc1,5,96,29,1.3,7,78
O=C(N/N=C/c1cccs1)c1n[nH]c2c1CCC2,-33,130*,24,3,6,79
O=C1/C(=C\Nc2ccc(OC(F)(F)F)cc2)CCN1c1ncccn1,-34,131*,19,3.2,nt,89
Clc1ccc(COn2nnc3ccccc32)c(Cl)c1,-49,146*,20,2.4,153*,85
O=C1c2cc([N+](=O)[O-])cc3cc([N+](=O)[O-])cc(c23)C(=O)N1c1ccccn1,30,73,4,0.86,7,99
CCn1cc(CN2CCc3c([nH]c4ccccc34)C2c2ccc(F)c(OC)c2)c(C)n1 (configuration not stated),-1,100,-7,1,25,111
O=C(CSc1nnc(-c2ccccc2Cl)o1)Nc1ccc2c(c1)OCCO2,1,98,3,2.2,141*,99
CC(C)c1ccc(Nc2ncccc2C(=O)O)cc1,-48,143*,11,1.2,140*,94
O=C(COc1ncnc2c(Cl)cc(Cl)cc12)Nc1cc([N+](=O)[O-])ccc1Cl,0,100,-4,0.94,7,106
c1ccc(CCNc2nc(-c3ccccn3)cs2)cc1,-44,142*,16,4.1*,122,88
CC(=O)c1ccc(NC(=O)Nc2cccc(Cl)c2)cc1,-21,120,14,3.6*,121,93
COc1cccc(Nc2nc(-c3ccc(O)cc3)cs2)c1,-22,120,13,3.9*,34,92
Cc1ccc(-c2nc(C#N)c(NCc3ccco3)o2)cc1,-13,113,0,3.6*,73,106
O=C(Nc1ccc(F)cc1F)c1csc(-c2cccs2)n1,-40,135*,-21,1.4,109,124
CCOC(=O)C1(CCCc2ccccc2)CCN(C(=O)CCn2cncn2)CC1,-10,108,4,0.71,16,99
